The values that follow come from ChEMBL document CHEMBL4371031, “In Vitro Antiviral Activity of New Oxazoline Derivatives as Potent Poliovirus Inhibitors” (J Med Chem, 2019).

Data set [1] relates to Poliovirus 1. Nature of the data set: Antiviral activity against Poliovirus Sabin 1 infected in human HeLa cells assessed as reduction in virus-induced cytopathic effect after 72 hrs by crystal violet staining-based assay. Type of data set: functional, organism-based. The note with it: Enterovirus C. The method in brief: (§1)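 HeLa cells grown in MEM-10% FBS, seeded at 2x10^5 cells/mL in MEM-2% FBS and preincubated 24 h at 37°C, 5% CO2. Compound and virus were cross-titrated […] compound in 0.5 log10 steps (7-point curves), with duplicate wells and three replicate tests per virus. After 72 h at 37°C, cells were crystal violet stained and read at 590 nm. EC50 came from a four-parameter fit; if all virus dilutions gave >80% monolayer destruction, the value was […].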

The test system of data set [2] is Poliovirus 2. Nature of the data set: Antiviral activity against Poliovirus Sabin 2 infected in human HeLa cells assessed as reduction in virus-induced cytopathic effect after 72 hrs by crystal violet staining-based assay. The data set is classed as functional, organism-based. The note with it: Enterovirus C. The method in brief:
as §1

The subject of data set [3] is Poliovirus 1. Nature of the data set: Antiviral activity against Human poliovirus 1 10688 infected in human HeLa cells assessed as reduction in virus-induced cytopathic effect after 72 hrs by crystal violet staining-based assay. The data set is classed as functional, organism-based. The note with it: Enterovirus C, 10688, HeLa. The method in brief: as §1
Data set [4] relates to Poliovirus 1. Nature of the data set: Antiviral activity against Human poliovirus 1 10691 infected in human HeLa cells assessed as reduction in virus-induced cytopathic effect after 72 hrs by crystal violet staining-based assay. The note with it: Enterovirus C, 10691, HeLa. The data set is classed as functional, organism-based. The method in brief:
as §1

Data set [5] has as its system Poliovirus 1. Briefly: Antiviral activity against Human poliovirus 1 10692 infected in human HeLa cells assessed as reduction in virus-induced cytopathic effect after 72 hrs by crystal violet staining-based assay. The data set is classed as functional, organism-based. The note with it: Enterovirus C, 10692, HeLa. The method in brief:
as §1

Data set [6] has as its system Poliovirus 1. Briefly: Antiviral activity against Human poliovirus 1 10693 infected in human HeLa cells assessed as reduction in virus-induced cytopathic effect after 72 hrs by crystal violet staining-based assay. Type of data set: functional, organism-based. To be noted: Enterovirus C, 10693, HeLa. The method in brief:
as §1

Data set [7] deals with Poliovirus 1. Nature of the data set: Antiviral activity against Human poliovirus 1 10694 infected in human HeLa cells assessed as reduction in virus-induced cytopathic effect after 72 hrs by crystal violet staining-based assay. Type of data set: functional, organism-based. The note with it: Enterovirus C, 10694, HeLa. The method in brief:
as §1

The subject of data set [8] is Poliovirus 1. Briefly: Antiviral activity against Human poliovirus 1 10695 infected in human HeLa cells assessed as reduction in virus-induced cytopathic effect after 72 hrs by crystal violet staining-based assay. Type of data set: functional, organism-based. To be noted: Enterovirus C, 10695, HeLa. The method in brief: as §1
The subject of data set [9] is Poliovirus 1. Nature of the data set: Antiviral activity against Human poliovirus 1 10223 infected in human HeLa cells assessed as reduction in virus-induced cytopathic effect after 72 hrs by crystal violet staining-based assay. Type of data set: functional, organism-based. The note with it: Enterovirus C, 10223, HeLa. The method in brief: as §1
The subject of data set [10] is Poliovirus 1. Nature of the data set: Antiviral activity against Human poliovirus 1 10225 infected in human HeLa cells assessed as reduction in virus-induced cytopathic effect after 72 hrs by crystal violet staining-based assay. Type of data set: functional, organism-based. The note with it: Enterovirus C, 10225, HeLa. The method in brief: as §1
Data set [11] relates to Poliovirus 1. Briefly: Antiviral activity against Human poliovirus 1 10238 infected in human HeLa cells assessed as reduction in virus-induced cytopathic effect after 72 hrs by crystal violet staining-based assay. The note with it: Enterovirus C, 10238, HeLa. Type of data set: functional, organism-based. The method in brief:
as §1

Data set [12] has as its system Poliovirus 1. Nature of the data set: Antiviral activity against Human poliovirus 1 10242 infected in human HeLa cells assessed as reduction in virus-induced cytopathic effect after 72 hrs by crystal violet staining-based assay. The data set is classed as functional, organism-based. To be noted: Enterovirus C, 10242, HeLa. The method in brief: as §1
Data set [13] relates to Poliovirus 2. Briefly: Antiviral activity against Human poliovirus 2 10227 infected in human HeLa cells assessed as reduction in virus-induced cytopathic effect after 72 hrs by crystal violet staining-based assay. The note with it: Enterovirus C, 10227, HeLa. Type of data set: functional, organism-based. The method in brief:
as §1

Data set [14] relates to Poliovirus 2. Nature of the data set: Antiviral activity against Human poliovirus 2 10228 infected in human HeLa cells assessed as reduction in virus-induced cytopathic effect after 72 hrs by crystal violet staining-based assay. To be noted: Enterovirus C, 10228, HeLa. The data set is classed as functional, organism-based. The method in brief: as §1
Data set [15] has as its system Poliovirus 2. Briefly: Antiviral activity against Human poliovirus 2 10229 infected in human HeLa cells assessed as reduction in virus-induced cytopathic effect after 72 hrs by crystal violet staining-based assay. The data set is classed as functional, organism-based. The note with it: Enterovirus C, 10229, HeLa. The method in brief: as §1
Data set [16] concerns Poliovirus 2. Briefly: Antiviral activity against Human poliovirus 2 10232 infected in human HeLa cells assessed as reduction in virus-induced cytopathic effect after 72 hrs by crystal violet staining-based assay. The note with it: Enterovirus C, 10232, HeLa. Type of data set: functional, organism-based. The method in brief: as §1
A further data set relates to Poliovirus 3. Nature of the data set: Antiviral activity against Human poliovirus 3 10804 infected in human HeLa cells assessed as reduction in virus-induced cytopathic effect after 72 hrs by crystal violet staining-based assay. The data set is classed as functional, organism-based. To be noted: Enterovirus C, 10804, HeLa. The method in brief:
as §1

Data set [17] has as its system Poliovirus 1. Nature of the data set: Antiviral activity against Human poliovirus 1 Brunhilde infected in human HeLa cells assessed as reduction in virus-induced cytopathic effect after 72 hrs by crystal violet staining-based assay. The data set is classed as functional, organism-based. To be noted: Enterovirus C. The method in brief: as §1
Data set [18] relates to Poliovirus 1. Briefly: Antiviral activity against Human poliovirus 1 Mahoney infected in human HeLa cells assessed as reduction in virus-induced cytopathic effect after 72 hrs by crystal violet staining-based assay. The data set is classed as functional, organism-based. The note with it: Enterovirus C. The method in brief:
as §1

The test system of data set [19] is Poliovirus 2. Briefly: Antiviral activity against Human poliovirus 2 Sabin 2 infected in human HeLa cells assessed as reduction in virus-induced cytopathic effect after 72 hrs by crystal violet staining-based assay. The data set is classed as functional, organism-based. The note with it: Enterovirus C, Sabin 2, HeLa. The method in brief:
as §1

Data set [20] deals with Poliovirus 2. Nature of the data set: Antiviral activity against Poliovirus Sabin 2 infected in human HeLa cells assessed as reduction in virus-induced cytopathic effect at 1 uM treated 1 hr post infection and measured after 12 hrs by luminescence based assay. Type of data set: functional, organism-based. The method in brief: (§2)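 HeLa monolayers were infected with Sabin 2 at 100 CCID50 for 1 h at 37°C, then washed 3x. Drug was added at 0, 1, 2, 4, 6 or 8 h post-infection and left in place. At 12 h, virus was freeze-thawed 3x and titrated in 0.5 log10 dilutions (16 replicates) on HeLa cells for 5 days. CPE was read by ATP luminescence, titre calculated as CCID50 (Kärber); mean of three independent experiments.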

In data set [21] the test system is Poliovirus 2. Nature of the data set: Antiviral activity against Poliovirus Sabin 2 infected in human HeLa cells assessed as reduction in virus-induced cytopathic effect at 1 uM treated 6 hrs post infection and measured after 12 hrs by luminescence based assay. Type of data set: functional, organism-based. The method in brief:
as §2

Data set [22] is described as follows: Cytotoxicity against human HeLa cells after 72 hrs by ATP-bioluminescence cell viability assay. The data set is classed as cell-based. The method in brief: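 Luminescent ATP cell-viability read-out on HeLa cells with compound only, run under conditions similar to the cytopathic-effect assay (72 h, 37°C). Signal was compared with cell-only wells. CC50 was derived from the titration curves.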

Data set [23] deals with Poliovirus 2. Briefly: Antiviral activity against Poliovirus Sabin 2 infected in human HeLa cells assessed as reduction in virus-induced cytopathic effect at 1 uM treated 0 to 8 hrs post infection and measured after 12 hrs by luminescence based assay. Type of data set: functional, organism-based. The method in brief:
as §2

Activity calls are given as the source filed them. The calls are words filed in the database; no cut-off is given here. Some results are limits rather than exact numbers.

For `Cc1ccc(C(=O)CCCCOc2ccc(C3=NCCO3)cc2)s1`, the 50% effective concentration (EC50) with Poliovirus 1 [1] is 90800 nM; in the data set with Poliovirus 2 [2], 187 nM; with Poliovirus 1 [3] it was 40 nM; with Poliovirus 1 [4], 67500 nM; in the data set on Poliovirus 1 [5] it was more than 100000 nM; in the data set with Poliovirus 1 [6] it was 24200 nM. Besides, the EC50 stood at 7220 nM in the data set with Poliovirus 1 [7]; 8410 nM in the data set with Poliovirus 1 [8]; 70 nM in the data set with Poliovirus 1 [9]; 35700 nM in the data set with Poliovirus 1 [10]; 2100 nM in the data set on Poliovirus 1 [11]; 37900 nM in the data set on Poliovirus 1 [12]. For the same molecule, the EC50 with Poliovirus 2 [13] was 30 nM; in the data set on Poliovirus 2 [14] it was 10100 nM; in the data set with Poliovirus 2 [15], 550 nM; in the data set with Poliovirus 2 [16], 540 nM; in the data set on Poliovirus 3, more than 100000 nM; in the data set on Poliovirus 1 [17], 990 nM. For the same molecule, the EC50 in the data set with Poliovirus 1 [18] is more than 100000 nM; in the data set on Poliovirus 2 [19], 30 nM. The result with Poliovirus 2 [20] and in the data set with Poliovirus 2 [21] was inactive. Besides, in data set [22], the CC50 at 72 h was more than 50000 nM.
Regarding `Cc1ccc(C(=O)CCCCSc2ccc(C3=NCCO3)cc2)s1`, the EC50 in the data set on Poliovirus 1 [1] was 118 nM; with Poliovirus 2 [2], 137 nM; in the data set on Poliovirus 1 [3], 2800 nM; with Poliovirus 1 [4], 560 nM; in the data set with Poliovirus 1 [5], more than 10000 nM; in the data set on Poliovirus 1 [6], more than 10000 nM. Also, the EC50 is 6230 nM with Poliovirus 1 [7]; 7430 nM with Poliovirus 1 [8]; 3730 nM in the data set on Poliovirus 1 [9]; more than 10000 nM in the data set on Poliovirus 1 [10]; 7470 nM with Poliovirus 1 [11]; 8200 nM in the data set with Poliovirus 1 [12]. Besides, the EC50 was found to be 4330 nM in the data set on Poliovirus 2 [13]; 9100 nM in the data set on Poliovirus 2 [14]; 2770 nM with Poliovirus 2 [15]; 6330 nM in the data set with Poliovirus 2 [16]; 440 nM in the data set with Poliovirus 3; 470 nM in the data set on Poliovirus 1 [17]. Also, the EC50 in the data set on Poliovirus 1 [18] was more than 10000 nM; with Poliovirus 2 [19], 160 nM. In addition, in the data set on Poliovirus 2 [20], the outcome was inactive. In the data set with Poliovirus 2 [21], the outcome was Active. Also, half-maximal cytotoxicity in data set [22] (CC50 at 72 h) was put at 20000 nM.
For `Cc1ccc(C(=O)CCC/C=C/c2ccc(C3=NCCO3)cc2)s1`, the EC50 in the data set on Poliovirus 1 [1] worked out at 338 nM; in the data set on Poliovirus 2 [2], 27 nM; with Poliovirus 1 [3], 40 nM; in the data set with Poliovirus 1 [4], 980 nM; in the data set on Poliovirus 1 [5], 780 nM; in the data set on Poliovirus 1 [6], 980 nM. The EC50 stood at 2300 nM in the data set with Poliovirus 1 [7]; 580 nM in the data set with Poliovirus 1 [8]; 20 nM in the data set with Poliovirus 1 [9]; 810 nM in the data set with Poliovirus 1 [10]; 190 nM in the data set with Poliovirus 1 [11]; 20 nM in the data set with Poliovirus 1 [12]. In addition, the 50% effective concentration (EC50) in the data set with Poliovirus 2 [13] was 40 nM; in the data set with Poliovirus 2 [14] it was 500 nM; in the data set on Poliovirus 2 [15], 510 nM; in the data set with Poliovirus 2 [16], 23 nM; in the data set on Poliovirus 3 it was 20 nM; with Poliovirus 1 [17], 70 nM. Besides, the EC50 in the data set on Poliovirus 1 [18] worked out at 70 nM; with Poliovirus 2 [19], 30 nM. The result in the data set with Poliovirus 2 [23] was Active. For the same molecule, the CC50 at 72 h in data set [22] was more than 50000 nM.
